# Data reported in ChEMBL document CHEMBL3822423 (J Med Chem, 2016).
# Activity calls are given as the source filed them. The calls are words filed in the database; no cut-off is given here.
# Tests used:
# Micrococcus luteus = test: Antibacterial activity against Micrococcus luteus ATCC 4698 after 18 to 24 hrs; assay type: functional; conditions: NCTC 2665
# Staphylococcus aureus [1] = test: Antibacterial activity against methicillin-resistant Staphylococcus aureus N315 after 18 to 24 hrs; assay type: functional
# Staphylococcus aureus [2] = test: Antibacterial activity against Staphylococcus aureus ATCC 25923 after 18 to 24 hrs; assay type: functional
# Bacillus spizizenii = test: Antibacterial activity against Bacillus subtilis ATCC 6633 after 18 to 24 hrs; assay type: functional
# Pseudomonas aeruginosa = test: Antibacterial activity against Pseudomonas aeruginosa ATCC 9027 after 18 to 24 hrs; assay type: functional
# Escherichia coli = test: Antibacterial activity against Escherichia coli ATCC 25922 after 18 to 24 hrs; assay type: functional
# [3] = Cytotoxicity against human LO2 cells assessed as cell viability at 512 ug/mL after 72 hrs by MTT assay; assay type: cell-based; conditions: l02, 72 h
# Procedure, shortened: (§1)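 PC12 and human hepatocyte LO2 cells were exposed to compound at 8–512 µg/mL in twofold steps. Viability was read by colorimetric MTT assay, with norfloxacin as positive control. Each value is the mean of three replicates.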
# [4] = Cytotoxicity against rat PC12 cells assessed as reduction in cell viability at 128 ug/mL after 72 hrs by MTT assay; assay type: cell-based; conditions: pc-12, 72 h; procedure, shortened: as §1
# [5] = Cytotoxicity against human LO2 cells assessed as reduction in cell viability at 128 ug/mL after 72 hrs by MTT assay; assay type: cell-based; conditions: l02, 72 h; procedure, shortened: as §1
# [6] = Cytotoxicity against rat PC12 cells assessed as reduction in cell viability at 256 ug/mL after 72 hrs by MTT assay; assay type: cell-based; conditions: pc-12, 72 h; procedure, shortened: as §1
# [7] = Cytotoxicity against human LO2 cells assessed as reduction in cell viability at 256 ug/mL after 72 hrs by MTT assay; assay type: cell-based; conditions: l02, 72 h; procedure, shortened: as §1
# [8] = Inhibition of Escherichia coli DNA gyrase assessed as reduction in enzyme-mediated supercoiling of pBR322 DNA after 1.5 hrs by agarose gel electrophoresis method
# [9] = (§2) Antibacterial activity against Eberthella typhosa ATCC 14028 after 18 to 24 hrs; assay type: functional
# Bacillus [10] = test: Antibacterial activity against Bacillus proteus ATCC 13315 after 18 to 24 hrs; assay type: functional
# Calf thymus DNA = test: Binding affinity to calf thymus double stranded DNA assessed as hypochromic effect in absence of Mg2+ ion by […] spectroscopic analysis; assay type: nucleic-acid assay; conditions: Bos taurus
# Bacillus [11] = test: Potency index, ratio of norfloxacin MIC to compound MIC for Bacillus proteus ATCC 13315; assay type: functional
# Eberthella typhosa [12] = test: Potency index, ratio of norfloxacin MIC to compound MIC for Eberthella typhosa ATCC 14028; assay type: functional
# Eberthella typhosa [13] = test: as §2; assay type: functional
# Staphylococcus aureus [14] = test: Antibacterial activity against methicillin/quinolone-resistant Staphylococcus aureus ATCC 700699; assay type: functional
# [15] = Cytotoxicity against rat PC12 cells assessed as cell viability at 512 ug/mL after 72 hrs by MTT assay; assay type: cell-based; conditions: pc-12, 72 h; procedure, shortened: as §1
# Albumin [16] = target: T1, Albumin (Homo sapiens, UniProt P02768); test: Binding affinity to human serum albumin at pH 7.4 at 288 K by Scatchard plot analysis; assay type: ADME; conditions: isolated protein
# T1 sequence (P02768 whole entry): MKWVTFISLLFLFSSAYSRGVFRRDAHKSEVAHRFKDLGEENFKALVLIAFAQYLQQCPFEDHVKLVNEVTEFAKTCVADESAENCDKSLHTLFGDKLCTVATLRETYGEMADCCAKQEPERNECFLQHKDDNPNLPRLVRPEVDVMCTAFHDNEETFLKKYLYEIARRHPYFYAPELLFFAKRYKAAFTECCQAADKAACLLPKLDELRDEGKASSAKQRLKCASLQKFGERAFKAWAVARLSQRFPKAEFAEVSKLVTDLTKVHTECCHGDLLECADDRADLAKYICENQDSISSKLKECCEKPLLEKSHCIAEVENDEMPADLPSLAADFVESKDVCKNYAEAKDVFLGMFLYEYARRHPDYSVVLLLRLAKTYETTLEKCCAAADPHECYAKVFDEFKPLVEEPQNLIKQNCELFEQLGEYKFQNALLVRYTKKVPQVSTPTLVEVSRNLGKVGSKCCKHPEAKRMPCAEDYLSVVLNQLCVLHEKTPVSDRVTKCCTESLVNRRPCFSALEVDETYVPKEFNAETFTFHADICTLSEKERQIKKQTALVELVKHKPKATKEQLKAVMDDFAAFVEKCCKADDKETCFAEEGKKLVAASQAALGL
# Procedure, shortened: (§3)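 Scatchard treatment of the HSA fluorescence-quenching titration in pH 7.4 solution (excitation 295 nm) at each temperature. It gave the binding constant Kb and the number of binding sites n, with fit correlation R and SD.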
# Albumin [17] = target: T1, Albumin; test: Binding affinity to human serum albumin at pH 7.4 at 303 K by Scatchard plot analysis; assay type: ADME; conditions: isolated protein; procedure, shortened: as §3
# Albumin [18] = target: T1, Albumin; test: Binding affinity to human serum albumin at pH 7.4 at 310 K by Scatchard plot analysis; assay type: ADME; conditions: isolated protein; procedure, shortened: as §3
# Staphylococcus aureus [19] = test: Binding affinity to methicillin-resistant Staphylococcus aureus double stranded genomic DNA assessed as hypochromic effect by spectroscopic analysis
# Procedure, shortened: (§4)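 MRSA genomic DNA stock was quantified by absorbance at 260 nm, using ε260 = 6600 L mol⁻¹ cm⁻¹ (as molarity of phosphate). Purity was checked by the A260/A280 ratio.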
# Staphylococcus aureus [20] = test: Electrostatic binding to methicillin-resistant Staphylococcus aureus double stranded genomic DNA assessed as Stern-Volmer constant in presence of potassium iodide by steady state quenching analysis; procedure, shortened: as §4
# Staphylococcus aureus [21] = test: Binding affinity to methicillin-resistant Staphylococcus aureus double stranded genomic DNA assessed as decrease in fluorescence intensity in absence of Cu2+ ions by spectrofluorometric analysis; procedure, shortened: as §4
# Staphylococcus aureus [22] = test: Binding affinity to methicillin-resistant Staphylococcus aureus double stranded genomic DNA assessed as decrease in fluorescence intensity at 2.23 x 10^-5M in presence of 20 x 10^-5 M Cu2+ ions by spectrofluorometric analysis; procedure, shortened: as §4
# Staphylococcus aureus [23] = test: Binding affinity to methicillin-resistant Staphylococcus aureus double stranded genomic DNA assessed as decrease in fluorescence intensity at 2.23 x 10^-5 M in presence of 0.4 x 10^-6 M Cu2+ ions by spectrofluorometric analysis; procedure, shortened: as §4
# [24] = Cytotoxicity against rat PC12 cells assessed as cell viability at <512 ug/mL after 72 hrs by MTT assay relative to control; assay type: cell-based, PC-12; conditions: read-out: Activity; procedure, shortened: as §1
# [25] = Cytotoxicity against human LO2 cells assessed as cell viability at <512 ug/mL after 72 hrs by MTT assay relative to control; assay type: cell-based, L02; conditions: read-out: Activity; procedure, shortened: as §1
# Staphylococcus aureus [26] = test: Binding affinity to methicillin-resistant Staphylococcus aureus […] genomic DNA assessed as decrease in fluorescence intensity at 2 x 10^-5M at 294 K by spectrofluorometric analysis; procedure, shortened: as §4
# [27] = Binding affinity to 4.69 x 10^-5 M Cu2+ at 2.23 x 10^-5 M at pH 7.4 by spectrofluorimetric method
# [28] = Binding affinity to 0 to 6.03 x 10^-5 M Cu2+ assessed as 1:1 compound/metal ion complex formation at 2.23 x 10^-5 M at pH 7.4 by spectrofluorimetric method
smiles,measurement,setting,value
CCn1cc(C(=O)O)c(=O)c2cc(F)c(N3CCNCC3)cc21 [NORFLOXACIN],MIC,Micrococcus luteus,2.7 µg/mL
same,MIC,Staphylococcus aureus [1],10.7 µg/mL
same,MIC,Staphylococcus aureus [2],0.8 µg/mL
same,MIC,Bacillus spizizenii,1.3 µg/mL
same,MIC,Pseudomonas aeruginosa,1.7 µg/mL
same,MIC,Escherichia coli,4.3 µg/mL
same,Activity,[3],Toxic
same,Activity,[4],Toxic
same,Activity,[5],Toxic
same,Activity,[6],Toxic
same,Activity,[7],Toxic
same,IC50,[8],18.2 µM
same,MIC,[9],5.3 µg/mL
same,MIC,Bacillus [10],13.3 µg/mL
same,Activity,Calf thymus DNA,16%
CCn1cc(-c2csc(N)n2)c(=O)c2cc(F)c(F)cc21,MIC,Micrococcus luteus,5.3 µg/mL
same,MIC,Staphylococcus aureus [1],213 µg/mL
same,MIC,Staphylococcus aureus [2],0.8 µg/mL
same,MIC,Bacillus spizizenii,26.7 µg/mL
same,MIC,Pseudomonas aeruginosa,78.6 µg/mL
same,MIC,Escherichia coli,256 µg/mL
same,MIC,[9],1.2 µg/mL
same,MIC,Bacillus [10],0.6 µg/mL
same,Ratio,Bacillus [11],22
same,Ratio,Eberthella typhosa [12],4
CCn1cc(-c2csc(N)n2)c(=O)c2cccc(F)c21,MIC,Micrococcus luteus,2.7 µg/mL
same,MIC,Staphylococcus aureus [1],inactive
same,MIC,Staphylococcus aureus [2],inactive
same,MIC,Bacillus spizizenii,13.3 µg/mL
same,MIC,Pseudomonas aeruginosa,24 µg/mL
same,MIC,Escherichia coli,9.3 µg/mL
same,MIC,Eberthella typhosa [13],inactive
same,MIC,Bacillus [10],256 µg/mL
CCn1cc(-c2csc(N)n2)c(=O)c2cc(N3CCCC3)c(Cl)cc21,MIC,Micrococcus luteus,2.7 µg/mL
same,MIC,Staphylococcus aureus [1],0.8 µg/mL
same,MIC,Staphylococcus aureus [2],0.6 µg/mL
same,MIC,Bacillus spizizenii,1.3 µg/mL
same,MIC,Pseudomonas aeruginosa,0.5 µg/mL
same,MIC,Escherichia coli,0.8 µg/mL
same,MIC,Staphylococcus aureus [14],16 µg/mL
same,Activity,[15],Non-toxic
same,Activity,[3],Non-toxic
same,Activity,[4],Non-toxic
same,Activity,[5],Non-toxic
same,Activity,[6],Non-toxic
same,Activity,[7],Non-toxic
same,IC50,[8],11.5 µM
same,Kb,Albumin [16],0.726 ×10⁵ L/mol
same,Kb,Albumin [17],0.701 ×10⁵ L/mol
same,Kb,Albumin [18],0.656 ×10⁵ L/mol
same,Activity,Staphylococcus aureus [19],11.4%
same,KSV,Staphylococcus aureus [20],30.1 M⁻¹
same,Activity,Staphylococcus aureus [21],inactive
same,Activity,Staphylococcus aureus [22],Active
same,Activity,Staphylococcus aureus [23],Active
same,MIC,[9],2 µg/mL
same,MIC,Bacillus [10],1 µg/mL
same,viability at 72 h,[24],> 88%
same,viability at 72 h,[25],> 88%
same,Activity,Staphylococcus aureus [26],Active
same,Activity,[27],Active
same,Activity,[28],Active
CCn1cc(C(C)=O)c(=O)c2cc(N3CCCCC3)c(Cl)cc21,MIC,Micrococcus luteus,37.3 µg/mL
same,MIC,Staphylococcus aureus [1],128 µg/mL
same,MIC,Staphylococcus aureus [2],37.3 µg/mL
same,MIC,Bacillus spizizenii,35.4 µg/mL
same,MIC,Pseudomonas aeruginosa,42.7 µg/mL
same,MIC,Escherichia coli,13.3 µg/mL
same,MIC,Eberthella typhosa [13],inactive
same,MIC,Bacillus [10],171 µg/mL
CCn1cc(-c2csc(N)n2)c(=O)c2cc(OC)ccc21,MIC,Micrococcus luteus,42.7 µg/mL
same,MIC,Staphylococcus aureus [1],256 µg/mL
same,MIC,Staphylococcus aureus [2],18.8 µg/mL
same,MIC,Bacillus spizizenii,10.7 µg/mL
same,MIC,Pseudomonas aeruginosa,21.3 µg/mL
same,MIC,Escherichia coli,13.3 µg/mL
same,MIC,[9],8 µg/mL
same,MIC,Bacillus [10],2.7 µg/mL
